Source: ChEMBL document CHEMBL1821702, “8,8-Dimethyldihydroberberine with improved bioavailability and oral efficacy on obese and diabetic mouse models” (Bioorg Med Chem, 2010)

Assays:
L6 [1] = test: Cytotoxicity against rat L6 cells upto 40 uM after 24 hrs by MTT assay; format: cell-based; details: l6, 24 h
Outline: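 Differentiated L6 myoblasts were exposed to a concentration range of compounds for 24 h at 37 °C. MTT (5 mg/mL) was added for 3 h, formazan was dissolved in DMSO, and absorbance was read at 550 nm against 690 nm reference. Mean of three independent experiments ± SE.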

L6 [2] = test: Increase in glucose uptake in rat differentiated L6 myotubes after 1 hr relative to untreated control; format: functional
Outline: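 Fully differentiated L6 myotubes were serum-starved 2 h, then treated with compound for 15 min to 2 h (dose series at 1 h). Glucose uptake was measured relative to DMSO control. Mean of three independent experiments ± SE.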

`CCCC1(CCC)c2c(ccc(OC)c2OC)CC2=[N+]1CCc1cc3c(cc12)OCO3.[Cl-]` [8,8-Dipropyldihydroberberine] was tested, and the Activity (L6 [1]) was “Non-toxic” and the Activity (L6 [2]) was 62%.
